Reference: ChEMBL document CHEMBL1122744, “2-Chloroethyl (methylsulfonyl)methanesulfonate and related (methylsulfonyl)methanesulfonates. Antineoplastic activity in vivo” (J Med Chem, 1984)

How the values were obtained:
[1] = tested on: Mus musculus; test: Mortality by day 5 expressed as number of mice died to the total treated at dose 50 mg/kg in exp7; 0/6; assay type: ADME, organism-based; parameters: dose 50 mg/kg; settings: in vivo
[2] = tested on: Mus musculus; test: Mortality by day 5 expressed as number of mice died to the total treated at dose 50 mg/kg in exp8; 0/6; assay type: ADME, organism-based; parameters: dose 50 mg/kg; settings: in vivo
[3] = Ratio of number of 30-day survivors to the total treated mice at dose 50 mg/kg in exp5; 3/6; assay type: functional
[4] = tested on: Mus musculus; test: Change in weight by day 5, obtained by subtracting treated groups of animals minus control groups of animals at dose 200 mg/kg in exp1.; assay type: functional
Procedure, shortened: (§1)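 Mice were inoculated ip with 10^6 P388 leukemia cells on day 0 and weighed 19–22 g that day. Compound was given ip once daily on days 1–5, within about 5 min of preparing the solution or suspension, to groups of six (occasionally five). Thirty inoculated untreated mice served as controls. The value is the average weight change of treated mice minus that of controls on day 5.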

[5] = tested on: Mus musculus; test: Median survival time of the untreated control groups, in which there are no 30-day survivors at dose 50 mg/kg in exp4; assay type: functional
[6] = tested on: Mus musculus; test: Change in weight by day 5, obtained by subtracting treated groups of animals minus control groups of animals at dose 22 mg/kg in exp5; assay type: functional; procedure, shortened: as §1
[7] = tested on: Mus musculus; test: Median survival time of the treated control groups, in which there are no 30-day survivors at dose 22 mg/kg in exp5; assay type: functional
[8] = tested on: Mus musculus; test: Mortality by day 5 expressed as number of mice died to the total treated at dose 50 mg/kg in exp6; 0/6; assay type: ADME, organism-based; parameters: dose 50 mg/kg; settings: in vivo
[9] = Ratio of median survival times for non-survivors at dose 15 mg/kg in exp3; assay type: functional
Procedure, shortened: (§2)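 Mice were inoculated ip with 10^6 P388 leukemia cells on day 0. Groups of six (occasionally five) were dosed ip qd on days 1–5 with fresh suspensions; 30 mice served as untreated controls. Deaths were recorded daily up to day 60. T/C% compares the median survival of treated non-survivors (<60 days) with the control median. Medians used grouped data when there were no 30-day survivors, otherwise ungrouped data. t = toxic.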

[10] = tested on: Mus musculus; test: Median survival time of the treated control groups, in which there are no 30-day survivors at dose 100 mg/kg in exp2; assay type: functional
[11] = tested on: Mus musculus; test: Median survival time of the treated control groups, in which there are no 30-day survivors at dose 50 mg/kg in exp8; assay type: functional
[12] = tested on: Mus musculus; test: Median survival time of the treated control groups, in which there are no 30-day survivors at dose 75 mg/kg in exp2; assay type: functional
[13] = Ratio of number of 30-day survivors to the total treated mice at dose 33 mg/kg in exp4; 1/6; assay type: functional
[14] = Ratio of median survival times for non-survivors at dose 50 mg/kg in exp6; assay type: functional
[15] = tested on: Mus musculus; test: Median survival time of the untreated control groups, in which there are no 30-day survivors at dose 75 mg/kg in exp2; assay type: functional
[16] = tested on: Mus musculus; test: Median survival time of the untreated control groups, in which there are no 30-day survivors at dose 150 mg/kg in exp2; assay type: functional
[17] = Ratio of median survival times for non-survivors at dose 22 mg/kg in exp7; assay type: functional
[18] = tested on: Mus musculus; test: Mortality by day 5 expressed as number of mice died to the total treated at dose 22 mg/kg in exp5; 0/6; assay type: ADME, organism-based; parameters: dose 22 mg/kg; settings: in vivo
[19] = tested on: Mus musculus; test: Mortality by day 5 expressed as number of mice died to the total treated at dose 50 mg/kg in exp1; 0/5; assay type: ADME, organism-based; parameters: dose 50 mg/kg; settings: in vivo
[20] = Ratio of number of 30-day survivors to the total treated mice at dose 50 mg/kg in exp8; 4/6; assay type: functional
[21] = tested on: Mus musculus; test: Mortality by day 5 expressed as number of mice died to the total treated at dose 33 mg/kg in exp7; 0/6; assay type: ADME, organism-based; parameters: dose 33 mg/kg; settings: in vivo
[22] = tested on: Mus musculus; test: Median survival time of the treated control groups, in which there are no 30-day survivors at dose 50 mg/kg in exp5; assay type: functional
[23] = Ratio of median survival times for non-survivors at dose 50 mg/kg in exp8; assay type: functional
[24] = tested on: Mus musculus; test: Change in weight by day 5, obtained by subtracting treated groups of animals minus control groups of animals at dose 33 mg/kg in exp3.; assay type: functional; procedure, shortened: as §1
[25] = Ratio of number of 60-day survivors to the total treated mice at dose 50 mg/kg in exp5; 1/6; assay type: functional
[26] = tested on: Mus musculus; test: Change in weight by day 5, obtained by subtracting treated groups of animals minus control groups of animals at dose 33 mg/kg in exp2.; assay type: functional; procedure, shortened: as §1
[27] = tested on: Mus musculus; test: Median survival time of the untreated control groups, in which there are no 30-day survivors at dose 22 mg/kg in exp5; assay type: functional
[28] = tested on: Mus musculus; test: Change in weight by day 5, obtained by subtracting treated groups of animals minus control groups of animals at dose 33 mg/kg in exp4.; assay type: functional; procedure, shortened: as §1
[29] = tested on: Mus musculus; test: Median survival time of the treated control groups, in which there are no 30-day survivors at dose 22 mg/kg in exp6; assay type: functional
[30] = tested on: Mus musculus; test: Change in weight by day 5, obtained by subtracting treated groups of animals minus control groups of animals at dose 50 mg/kg in exp7; assay type: functional; procedure, shortened: as §1
[31] = tested on: Mus musculus; test: Change in weight by day 5, obtained by subtracting treated groups of animals minus control groups of animals at dose 75 mg/kg in exp2.; assay type: functional; procedure, shortened: as §1
[32] = Ratio of median survival times for non-survivors at dose 22 mg/kg in exp4
[33] = Ratio of median survival times for non-survivors at dose 33 mg/kg in exp5; assay type: functional
[34] = tested on: Mus musculus; test: Mortality by day 5 expressed as number of mice died to the total treated at dose 33 mg/kg in exp6; 0/6; assay type: ADME, organism-based; parameters: dose 33 mg/kg; settings: in vivo
[35] = Ratio of number of 60-day survivors to the total treated mice at dose 50 mg/kg in exp2; 0/5; assay type: functional
[36] = tested on: Mus musculus; test: Change in weight by day 5, obtained by subtracting treated groups of animals minus control groups of animals at dose 22 mg/kg in exp6; assay type: functional; procedure, shortened: as §1
[37] = Ratio of number of 30-day survivors to the total treated mice at dose 50 mg/kg in exp4; 6/6; assay type: functional
[38] = Ratio of median survival times for non-survivors at dose 22 mg/kg in exp5; assay type: functional
[39] = tested on: Mus musculus; test: Mortality by day 5 expressed as number of mice died to the total treated at dose 75 mg/kg in exp2; 0/5; assay type: ADME, organism-based; parameters: dose 75 mg/kg; settings: in vivo
[40] = tested on: Mus musculus; test: Mortality by day 5 expressed as number of mice died to the total treated at dose 200 mg/kg in exp1; 5/6; assay type: ADME, organism-based; parameters: dose 200 mg/kg; settings: in vivo
[41] = Ratio of median survival times for non-survivors at dose 33 mg/kg in exp3; assay type: functional
[42] = tested on: Mus musculus; test: Mortality by day 5 expressed as number of mice died to the total treated at dose 100 mg/kg in exp2; 1/5; assay type: ADME, organism-based; parameters: dose 100 mg/kg; settings: in vivo
[43] = Ratio of median survival times for non-survivors at dose 50 mg/kg in exp2; assay type: functional; procedure, shortened: as §2
[44] = Ratio of number of 30-day survivors to the total treated mice at dose 50 mg/kg in exp2; 2/5; assay type: functional
[45] = tested on: Mus musculus; test: Median survival time of the untreated control groups, in which there are no 30-day survivors at dose 33 mg/kg in exp4; assay type: functional

CS(=O)(=O)CS(=O)(=O)OCCCl
Mortality [1]: 0 | Mortality [2]: 0 | Ratio [3]: 3 | T-C [4]: -5 g | Median survival time [5]: 10.5 | Change in weight [6]: -1.3 | Median survival time [7]: 19.4 | Mortality [8]: 0 | Ratio [9]: 144 | Median survival time [10]: 22.5 | Median survival time [11]: 30 | Median survival time [12]: 17.5 | Ratio [13]: 1 | Ratio [14]: 335 | Median survival time [15]: 11.2 | Median survival time [16]: 11.2 | Ratio [17]: 168 | Mortality [18]: 0 | Mortality [19]: 0 | Ratio [20]: 4 | Mortality [21]: 0 | Median survival time [22]: 27 | Ratio [23]: 273 | Change in weight [24]: -2.8 | Ratio [25]: 1 | Change in weight [26]: -2.5 | Median survival time [27]: 12 | Change in weight [28]: -2.6 | Median survival time [29]: 20.8 | Change in weight [30]: -3 | Change in weight [31]: -4.2 | Ratio [32]: 180 | Ratio [33]: 214 | Mortality [34]: 0 | Ratio [35]: 0 | Change in weight [36]: -1.4 | Ratio [37]: 6 | Ratio [38]: 161 | Mortality [39]: 0 | Mortality [40]: 5 | Ratio [41]: 198 | Mortality [42]: 1 | Ratio [43]: 241 | Ratio [44]: 2 | Median survival time [45]: 10.5
